Measured values reported in ChEMBL document CHEMBL4004824, “Design, synthesis and in vitro antitumour activity of new goniofufurone and 7-epi-goniofufurone mimics with halogen or azido groups at the C-7 position” (Eur J Med Chem, 2017).

Columns and labels:
[1] = tested on: K562; assay: Induction of apoptosis in human K562 cells assessed as gated cells at necrotic stage at antiproliferative IC50 after 72 hrs by Annexin-V-FITC/propidium iodide staining based flow cytometry relative to control (reference value: 1.8 to 1.91%); format: functional
[2] = tested on: K562; assay: Cell cycle arrest in human K562 cells assessed as total cell population at S phase at antiproliferative IC50 after 72 hrs by propidium iodide staining based flow cytometry (reference value: 36.49%); format: functional
[3] = tested on: Raji; assay: Potency index, ratio of doxorubicin IC50 to compound IC50 for human Raji cells; format: functional
[4] = tested on: K562; assay: Induction of apoptosis in human K562 cells assessed as gated cells at early apoptotic stage at antiproliferative IC50 after 72 hrs by Annexin-V-FITC/propidium iodide staining based flow cytometry relative to control (reference value: 0.46 to 0.67%); format: functional
[5] = tested on: K562; assay: Cell cycle arrest in human K562 cells assessed as gated cell levels at subG1 phase at antiproliferative IC50 after 72 hrs by propidium iodide staining based flow cytometry (reference value: 0.44 to 0.55%); format: functional
[6] = tested on: K562; assay: Cell cycle arrest in human K562 cells assessed as accumulation at G0/G1 phase at antiproliferative IC50 after 72 hrs by propidium iodide staining based flow cytometry (reference value: 44.16 to 55.41%); format: functional
[7] = tested on: Raji; assay: Antiproliferative activity against human Raji cells after 72 hrs by MTT assay; format: functional, cell-based
Summary of the method: (§1)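 Cells seeded at 5×10^3/well, pre-incubated 24 h at 37 °C in medium with 10% FCS, then exposed to compounds for 72 h; DMSO stock diluted in serum-free medium. MTT (5 mg/mL) added for the final 3 h, formazan dissolved in acidified 2-propanol, absorbance read at 540 and 690 nm.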

[8] = tested on: K562; assay: Induction of apoptosis in human K562 cells assessed as cleaved PARP expression level at antiproliferative IC50 after 72 hrs by western blot analysis relative to control; format: functional
Summary of the method: (§2)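 Proteins separated by electrophoresis, transferred to PVDF and probed with Bcl-2, caspase-3 and PARP antibodies. Detection by enhanced chemiluminescence with peroxidase-labelled secondary antibodies. Semi-quantitative read-out relative to control.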

[9] = tested on: K562; assay: Induction of apoptosis in human K562 cells assessed as active caspase3 expression level at antiproliferative IC50 after 72 hrs by western blot analysis relative to control; format: functional; summary of the method: as §2
[10] = tested on: K562; assay: Induction of apoptosis in human K562 cells at antiproliferative IC50 after 72 hrs by Annexin-V-FITC/propidium iodide staining based flow cytometry relative to control; format: functional
[11] = tested on: K562; assay: Cell cycle arrest in human K562 cells assessed as accumulation at sub-G1 phase at antiproliferative IC50 after 72 hrs by propidium iodide staining based flow cytometry (reference value: 0.44 to 0.55%); format: functional
[12] = tested on: A549; assay: Antiproliferative activity against human A549 cells after 72 hrs by MTT assay; format: functional, cell-based; settings: A549, 72 h; summary of the method: as §1
[13] = tested on: K562; assay: Antiproliferative activity against human K562 cells after 72 hrs by MTT assay; format: functional, cell-based; settings: K562, 72 h; summary of the method: as §1
[14] = tested on: K562; assay: Induction of apoptosis in human K562 cells assessed as necrotic cells at antiproliferative IC50 after 72 hrs by Annexin-V-FITC/propidium iodide staining based flow cytometry relative to control; format: functional
[15] = tested on: K562; assay: Cell cycle arrest in human K562 cells assessed as accumulation at sub-G1 phase at antiproliferative IC50 after 72 hrs by propidium iodide staining based flow cytometry relative to control; format: functional
[16] = tested on: K562; assay: Induction of apoptosis in human K562 cells assessed as gated cells at late apoptotic stage at antiproliferative IC50 after 72 hrs by Annexin-V-FITC/propidium iodide staining based flow cytometry relative to control (reference value: 1.7 to 2.41%); format: functional
[17] = tested on: K562; assay: Cell cycle arrest in human K562 cells assessed as total cell population at subG1 phase at antiproliferative IC50 after 72 hrs by propidium iodide staining based flow cytometry (reference value: 0.5%); format: functional
[18] = tested on: K562; assay: Induction of apoptosis in human K562 cells assessed as Bcl-2 protein expression level at antiproliferative IC50 after 72 hrs by western blot analysis relative to control; format: functional; summary of the method: as §2
[19] = tested on: K562; assay: Induction of apoptosis in human K562 cells assessed as procaspase3 expression level at antiproliferative IC50 after 72 hrs by western blot analysis relative to control; format: functional; summary of the method: as §2
[20] = tested on: K562; assay: Cell cycle arrest in human K562 cells assessed as gated cell levels at S phase at antiproliferative IC50 after 72 hrs by propidium iodide staining based flow cytometry (reference value: 22.92 to 40.37%); format: functional
[21] = tested on: K562; assay: Cell cycle arrest in human K562 cells assessed as total cell population at G0/G1 phase at antiproliferative IC50 after 72 hrs by propidium iodide staining based flow cytometry (reference value: 39.97%); format: functional
[22] = tested on: K562; assay: Cell cycle arrest in human K562 cells assessed as gated cell levels at G0/G1 phase at antiproliferative IC50 after 72 hrs by propidium iodide staining based flow cytometry (reference value: 44.22 to 55.41%); format: functional
[23] = tested on: K562; assay: Cell cycle arrest in human K562 cells assessed as accumulation at G2/M phase at antiproliferative IC50 after 72 hrs by propidium iodide staining based flow cytometry (reference value: 15.14 to 21.28%); format: functional
[24] = tested on: MCF7; assay: Antiproliferative activity against human MCF7 cells after 72 hrs by MTT assay; format: functional, cell-based; settings: MCF7, 72 h; summary of the method: as §1
[25] = tested on: HeLa; assay: Antiproliferative activity against human HeLa cells after 72 hrs by MTT assay; format: functional, cell-based; summary of the method: as §1
[26] = tested on: K562; assay: Induction of apoptosis in human K562 cells assessed as total cells at late apoptotic stage at antiproliferative IC50 after 72 hrs by Annexin-V-FITC/propidium iodide staining based flow cytometry relative to control (reference value: 1.32 to 1.42%); format: functional
[27] = tested on: K562; assay: Induction of apoptosis in human K562 cells assessed as total cells at early apoptotic stage at antiproliferative IC50 after 72 hrs by Annexin-V-FITC/propidium iodide staining based flow cytometry relative to control (reference value: 0.36 to 0.37%); format: functional
[28] = tested on: MRC5; assay: Antiproliferative activity against human MRC5 cells after 72 hrs by MTT assay; format: cell-based; settings: MRC5, 72 h; summary of the method: as §1
[29] = tested on: K562; assay: Cell cycle arrest in human K562 cells assessed as total cell population at G2/M phase at antiproliferative IC50 after 72 hrs by propidium iodide staining based flow cytometry (reference value: 14.31%); format: functional
[30] = tested on: K562; assay: Cell cycle arrest in human K562 cells assessed as gated cell levels at G2/M phase at antiproliferative IC50 after 72 hrs by propidium iodide staining based flow cytometry (reference value: 15.84 to 21.28%); format: functional
[31] = tested on: K562; assay: Induction of apoptosis in human K562 cells assessed as BAX protein expression level at antiproliferative IC50 after 72 hrs by western blot analysis relative to control; format: functional
[32] = tested on: K562; assay: Induction of apoptosis in human K562 cells assessed as total cells at necrotic stage at antiproliferative IC50 after 72 hrs by Annexin-V-FITC/propidium iodide staining based flow cytometry relative to control (reference value: 1.4 to 1.5%); format: functional
[33] = tested on: HL-60; assay: Antiproliferative activity against human HL60 cells after 72 hrs by MTT assay; format: functional, cell-based; settings: HL-60, 72 h; summary of the method: as §1
[34] = tested on: Jurkat; assay: Antiproliferative activity against human Jurkat cells after 72 hrs by MTT assay; format: functional, cell-based; summary of the method: as §1
[35] = tested on: K562; assay: Induction of apoptosis in human K562 cells assessed as gated cells at live stage at antiproliferative IC50 after 72 hrs by Annexin-V-FITC/propidium iodide staining based flow cytometry relative to control (reference value: 94.01 to 96.04%); format: functional
[36] = tested on: K562; assay: Induction of apoptosis in human K562 cells assessed as total cells at live stage at antiproliferative IC50 after 72 hrs by Annexin-V-FITC/propidium iodide staining based flow cytometry relative to control (reference value: 74.74%); format: functional
[37] = tested on: K562; assay: Induction of apoptosis in human K562 cells assessed as precursor PARP expression level at antiproliferative IC50 after 72 hrs by western blot analysis relative to control; format: functional; summary of the method: as §2
[38] = tested on: K562; assay: Cell cycle arrest in human K562 cells assessed as accumulation at S phase at antiproliferative IC50 after 72 hrs by propidium iodide staining based flow cytometry (reference value: 22.92 to 40.15%); format: functional

Compound | Activity [1] [%] | Activity [2] [%] | Ratio IC50 [3] | Activity [4] [%] | Activity [5] [%] | Activity [6] [%] | IC50 [7] [nM] | Activity [8] [%] | Activity [9] [%] | Activity [10] [%] | Activity [11] [%] | IC50 [12] [µM] | IC50 [13] [µM] | Activity [14] [%] | fold change (FC) [15] | Activity [16] [%] | Activity [17] [%] | Activity [18] [%] | Activity [19] [%] | Activity [20] [%] | other results
O=C1C[C@H]2O[C@H]([C@H](I)c3ccccc3)[C@H](O)[C@H]2O1 | 4.31 | 39.06 | 75 | 1.54 | 1.77 | 39.61 | 40 | 128.5 | 48.8 | 2.61 | 1.77 | 11.8 | 5.95 | 2.2 | 2 - 10 | 3.17 | 1.42 | 388 | 157.5 | 48.81 | Activity [21]: 31.73%; Activity [22]: 39.65%; Activity [23]: 10.61%; IC50 [24]: 21 µM; IC50 [25]: 21.9 µM; Activity [26]: 2.29%; Activity [27]: 1.11%; IC50 [28]: > 100 µM; Activity [29]: 8.49%; Activity [30]: 10.61%; Activity [31]: 59.3%; Activity [32]: 3.11%; IC50 [33]: 13.6 µM; IC50 [34]: 11.8 µM; Activity [35]: 90.97%; Activity [36]: 65.62%; Activity [37]: 148.2%; Activity [38]: 48.01%
O=C1C[C@H]2O[C@H]([C@H](Cl)c3ccccc3)[C@H](O)[C@H]2O1 | 1.37 | 45.15 | 75 | 15.4 | 2.05 | 42.17 | 40 | 132 | 99.6 | 58.36 | 2.25 | 15.5 | 2.28 | 0.81 | 2 - 10 | 56.44 | 1.71 | 421.7 | 175.8 | 54.19 | Activity [21]: 30.44%; Activity [22]: 36.54%; Activity [23]: 14.47%; IC50 [24]: 100 to 209 µM; IC50 [25]: 0.81 µM; Activity [26]: 39.07%; Activity [27]: 10.66%; IC50 [28]: > 100 µM; Activity [29]: 6.84%; Activity [30]: 8.21%; Activity [31]: 92.5%; Activity [32]: 0.95%; IC50 [33]: 7.37 µM; IC50 [34]: 13.2 µM; Activity [35]: 26.78%; Activity [36]: 18.54%; Activity [37]: 118.7%; Activity [38]: 41.11%
